Data taken from ChEMBL document CHEMBL3124940, “Design, synthesis and biological evaluation of D-ring opened galantamine analogs as multifunctional anti-Alzheimer agents” (Eur J Med Chem, 2014).
The source made the active and inactive calls. The calls are words filed in the database; no cut-off is given here.

Experiments:
Rattus norvegicus [1] = assay: Toxicity in Wistar rat assessed as total glutathione level in kidney at 1 umol/100 g body weight, ip by fluorometric analysis relative to control; format: organism-based; conditions: in vivo
How it was run: (§1)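 Rats dosed i.p.; tissues taken after 24 h. For GSH/GSSG, tissue homogenized in 11 volumes of 0.2 M sodium phosphate (5 mM EDTA, pH 8.0) plus 4 volumes of 25% metaphosphoric acid and centrifuged 12 000 × g, 4 °C, 30 min; supernatant read photometrically (GSH) or fluorometrically (GSSG). Lipid peroxidation products measured as TBARS in 19-volume ice-cold saline homogenates, fluorometrically.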

Rattus norvegicus [2] = assay: Toxicity in Wistar rat assessed as GSSG level in brain at 1 umol/100 g body weight, ip by fluorometric analysis relative to control; format: organism-based; conditions: in vivo; how it was run: as §1
Rattus norvegicus [3] = assay: Antialzheimer activity in Wistar rat scopolamine-induced cognition impairment model assessed as total exploration time at 1 umol/100 g body weight, ip treated for 5 mins prior to scopolamine-challenge by eight-arm radial maze test relative to control; format: functional
How it was run: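 Female 60-day-old Wistar rats (Han:Wist) trained in an eight-arm radial maze to error-free trials under 60 s on three consecutive days; each animal served as its own control. Test agent given i.p. in saline 5 min before scopolamine (0.05 mg/100 g b. wt., i.p. in saline). Errors plus baits not found after 10 min, and total searching time, recorded before and 20, 60, 120 min after scopolamine; n = 14, mean ± SEM.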

Rattus norvegicus [4] = assay: Toxicity in Wistar rat assessed as brain weight at 1 umol/100 g body weight, ip relative to control; format: organism-based; conditions: in vivo
PC-12 = assay: Neuroprotective activity in rat PC12 cells assessed as decrease in amyloid beta (1 to 42)-induced cytotoxicity after 24 hrs by MTT assay; format: functional, cell-based
How it was run: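 PC12 cells in F-12 with 10% FBS at 37 °C, 5% CO2, plated at 2000 cells/well and grown 24 h. Compound added (final 0.008–10 µM, DMSO below 0.5%) with Aβ42 (final 5 µM), 24 h at 37 °C. Aβ42 prepared by HFIP treatment, dried, taken up to 100 µM in F-12 and held 4 °C for 24 h. MTT for 4 h, DMSO solubilization, read at 540 nm; reported as % of control, three independent trials, mean ± SEM.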

Rattus norvegicus [5] = assay: Toxicity in Wistar rat assessed as lipidperoxidation product level in liver at 6 umol/100 g body weight, ip relative to control; format: organism-based; conditions: in vivo
Rattus norvegicus [6] = assay: Toxicity in Wistar rat assessed as GSH level in kidney at 1 umol/100 g body weight, ip by fluorometric analysis relative to control; format: organism-based; conditions: in vivo
Rattus norvegicus [7] = assay: Toxicity in Wistar rat assessed as ethoxycoumarin-O-deethylation activity in liver measured as 7-hydroxycoumarin level at 1 umol/100 g body weight, ip by fluorometric analysis relative to control; format: organism-based; conditions: in vivo
Rattus norvegicus [8] = assay: Toxicity in Wistar rat assessed as GSSG level in kidney at 1 umol/100 g body weight, ip by fluorometric analysis relative to control; format: organism-based; conditions: in vivo; how it was run: as §1
Rattus norvegicus [9] = assay: Toxicity in Wistar rat assessed as GSSG level in brain at 6 umol/100 g body weight, ip by fluorometric analysis relative to control; format: organism-based; conditions: in vivo; how it was run: as §1
[10] = biological target: Amyloid-beta precursor protein (Homo sapiens) (UniProt P05067); assay: Inhibition of amyloid beta (1 to 42) aggregation (unknown origin) at 50 uM after 1 hr by thioflavin T fluorescence assay relative to control
How it was run: (§2)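 Aβ42 stock (200 µM in DMSO) centrifuged 12,000 rpm for 10 min; supernatant used. Compound (2 µL of 0.2–4.0 mM DMSO stock) and 2 µL Aβ42 stock added to 76 µL PBS pH 7.4, incubated 1 h at room temperature. 80 µL of 5 µM ThT in 50 mM glycine-NaOH pH 8.5 then added; fluorescence read at excitation 430 nm, emission 488 nm.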

Rattus norvegicus [11] = assay: Toxicity in Wistar rat assessed as GSH level in liver at 1 umol/100 g body weight, ip by fluorometric analysis relative to control; format: organism-based; conditions: in vivo
Rattus norvegicus [12] = assay: Toxicity in Wistar rat assessed as ethylmorphine-N-demethylation activity in liver measured as formaldehyde level at 1 umol/100 g body weight, ip by photometric analysis relative to control; format: organism-based; conditions: in vivo
Rattus norvegicus [13] = assay: Toxicity in Wistar rat assessed as total glutathione level in liver at 6 umol/100 g body weight, ip by fluorometric analysis relative to control; format: organism-based; conditions: in vivo
How it was run: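 Rats were dosed, killed 24 h later, and liver and other tissues were taken. Samples were homogenized in 11 vol 0.2 M sodium phosphate (5 mM EDTA, pH 8.0) plus 4 vol 25% metaphosphoric acid, then spun at 12 000 × g, 4 °C, 30 min. GSH was read photometrically and GSSG fluorometrically in the supernatant, alongside total glutathione.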

[14] = biological target: Amyloid-beta precursor protein (Homo sapiens) (UniProt P05067); assay: Inhibition of amyloid beta (1 to 42) aggregation (unknown origin) after 1 hr by thioflavin T fluorescence assay; how it was run: as §2
[15] = biological target: Amyloid-beta precursor protein (Homo sapiens) (UniProt P05067); assay: Inhibition of amyloid beta (1 to 42) aggregation (unknown origin) at 5 uM after 1 hr by thioflavin T fluorescence assay; how it was run: as §2
Rattus norvegicus [16] = assay: Toxicity in Wistar rat assessed as ethoxycoumarin-O-deethylation activity in liver measured as 7-hydroxycoumarin level at 6 umol/100 g body weight, ip by fluorometric analysis relative to control; format: organism-based; conditions: in vivo
Rattus norvegicus [17] = assay: Toxicity in Wistar rat assessed as total glutathione level in brain at 1 umol/100 g body weight, ip by fluorometric analysis relative to control; format: organism-based; conditions: in vivo; how it was run: as §1
Rattus norvegicus [18] = assay: Toxicity in Wistar rat assessed as kidney weight at 6 umol/100 g body weight, ip relative to control; format: organism-based; conditions: in vivo
Rattus norvegicus [19] = assay: Toxicity in Wistar rat assessed as lipidperoxidation product level in liver at 1 umol/100 g body weight, ip relative to control; format: organism-based; conditions: in vivo
Rattus norvegicus [20] = assay: Toxicity in Wistar rat assessed as body weight at 6 umol/100 g body weight, ip relative to control; format: organism-based; conditions: in vivo
Rattus norvegicus [21] = assay: Toxicity in Wistar rat scopolamine-induced cognition impairment model assessed as change in movement at 1 umol/100 g body weight, ip; format: organism-based; conditions: in vivo
How it was run: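 60-day-old female Wistar rats were trained in an eight-arm radial maze to no errors in under 60 s on 3 consecutive days; each rat served as its own control. Compound in saline was given i.p., then scopolamine (0.05 mg/100 g, saline, i.p.) 5 min later. Errors plus baits not found after 10 min and total searching time were recorded before and 20, 60 and 120 min after scopolamine; n = 14, mean ± SEM.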

Rattus norvegicus [22] = assay: Toxicity in Wistar rat assessed as lipidperoxidation product level in brain at 1 umol/100 g body weight, ip by fluorometric analysis relative to control; format: organism-based; conditions: in vivo; how it was run: as §1
Rattus norvegicus [23] = assay: Toxicity in Wistar rat assessed as kidney weight at 1 umol/100 g body weight, ip relative to control; format: organism-based; conditions: in vivo

Chain of Amyloid-beta precursor protein (Homo sapiens) (P05067 whole entry): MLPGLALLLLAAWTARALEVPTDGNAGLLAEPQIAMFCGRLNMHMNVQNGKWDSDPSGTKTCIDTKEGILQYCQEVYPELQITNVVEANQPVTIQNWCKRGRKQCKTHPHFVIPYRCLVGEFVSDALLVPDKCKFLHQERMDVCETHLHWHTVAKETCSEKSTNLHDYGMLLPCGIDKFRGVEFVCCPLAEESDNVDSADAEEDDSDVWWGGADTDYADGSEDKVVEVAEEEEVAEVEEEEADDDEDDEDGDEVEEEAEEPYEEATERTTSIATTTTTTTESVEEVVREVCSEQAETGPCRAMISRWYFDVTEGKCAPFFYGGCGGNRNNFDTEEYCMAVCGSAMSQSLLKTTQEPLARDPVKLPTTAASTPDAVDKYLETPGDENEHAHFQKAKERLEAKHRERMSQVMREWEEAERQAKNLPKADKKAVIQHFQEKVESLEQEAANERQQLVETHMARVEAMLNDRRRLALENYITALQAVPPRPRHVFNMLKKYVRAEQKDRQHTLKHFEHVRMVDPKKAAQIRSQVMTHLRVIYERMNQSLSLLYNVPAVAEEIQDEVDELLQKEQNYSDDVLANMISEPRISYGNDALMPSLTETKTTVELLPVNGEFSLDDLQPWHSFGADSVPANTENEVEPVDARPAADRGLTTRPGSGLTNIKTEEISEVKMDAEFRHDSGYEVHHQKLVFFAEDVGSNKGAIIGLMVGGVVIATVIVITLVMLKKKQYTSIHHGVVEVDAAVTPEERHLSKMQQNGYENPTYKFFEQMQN

For COc1ccc2c(c1)oc1cccc(CN(C(=O)CCO[N+](=O)[O-])C(C)C)c12, the Activity (Rattus norvegicus [1]) was 1783 µg/g, the Activity (Rattus norvegicus [2]) was 84.8 µg/g and the Time (Rattus norvegicus [3]) was 175 s. The Activity (Rattus norvegicus [4]) was 1.95 g, the Activity (PC-12) was “Dose-dependent effect” and the Activity (Rattus norvegicus [5]) was 63.9 nmol/g. It also gave an Activity (Rattus norvegicus [6]) of 1462 µg/g, an Activity (Rattus norvegicus [7]) of 187 pmol/mg/min and an Activity (Rattus norvegicus [8]) of 161 µg/g. For the same molecule, the Activity (Rattus norvegicus [9]) was 79.1 µg/g, the inhibition [10] was 19% and the Activity (Rattus norvegicus [11]) was 2542 µg/g. The Activity (Rattus norvegicus [12]) was 0.48 nmol/mg/min, the Activity (Rattus norvegicus [13]) was 3320 µg/g and the inhibition [14] was “Dose-dependent effect”. For the same molecule, the inhibition [15] was “inactive”, the Activity (Rattus norvegicus [16]) was 178 pmol/mg/min and the Activity (Rattus norvegicus [17]) was 814 µg/g. For the same molecule, the Activity (Rattus norvegicus [18]) was 0.84 g, the Activity (Rattus norvegicus [19]) was 57.7 nmol/g and the Activity (Rattus norvegicus [20]) was 259 g. The Activity (Rattus norvegicus [21]) was “Non-toxic”, the Activity (Rattus norvegicus [22]) was 160 nmol/g and the Activity (Rattus norvegicus [23]) was 0.93 g.
